Assay results taken from ChEMBL document CHEMBL5214907 (J Med Chem, 2021).

Assays:
[1] = molecular target: Neuronal acetylcholine receptor; alpha9/alpha10 (Homo sapiens, UniProt Q9GZZ6+Q9UGM1); experiment: Inhibition of human alpha9alpha10 nAChR expressed in xenopus oocytes assessed as inhibition of Ach- induced response at -70 mV holding potential and measured for 1 to 5 days in presence of Ach stimulation by voltage-clamp based electrophysiological method; format: cell-based, Oocyte
Summary of the method: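 Two-electrode voltage clamp on Xenopus oocytes expressing human α9α10, recorded 1–5 d after injection. Held at −70 mV at room temperature in Ca²⁺-containing ND-96. A 1 s pulse of 100 µM ACh was given every 60 s and peptide was flowed on. IC50 with 95% CI from 3–5 separate oocytes.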

[2] = molecular target: Nicotinic acetylcholine receptor alpha9/alpha10 (Rattus norvegicus, UniProt P43144+Q9JLB5); format: cell-based, Oocyte
Chain of Nicotinic acetylcholine receptor alpha9/alpha10 (P43144 whole entry): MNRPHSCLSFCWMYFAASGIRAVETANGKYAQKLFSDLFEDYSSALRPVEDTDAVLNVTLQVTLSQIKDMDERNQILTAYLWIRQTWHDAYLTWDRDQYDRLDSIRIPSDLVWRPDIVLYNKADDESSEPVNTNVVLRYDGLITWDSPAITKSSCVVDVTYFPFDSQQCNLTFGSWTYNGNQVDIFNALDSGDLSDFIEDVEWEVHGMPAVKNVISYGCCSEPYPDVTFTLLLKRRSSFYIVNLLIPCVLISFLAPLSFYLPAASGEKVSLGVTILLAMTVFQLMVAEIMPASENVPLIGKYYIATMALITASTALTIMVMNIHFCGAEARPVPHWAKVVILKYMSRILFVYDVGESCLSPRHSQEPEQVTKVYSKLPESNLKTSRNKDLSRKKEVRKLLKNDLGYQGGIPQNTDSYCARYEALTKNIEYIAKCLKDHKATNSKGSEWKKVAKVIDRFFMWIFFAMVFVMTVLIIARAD
Chain of Nicotinic acetylcholine receptor alpha9/alpha10 (Q9JLB5 whole entry): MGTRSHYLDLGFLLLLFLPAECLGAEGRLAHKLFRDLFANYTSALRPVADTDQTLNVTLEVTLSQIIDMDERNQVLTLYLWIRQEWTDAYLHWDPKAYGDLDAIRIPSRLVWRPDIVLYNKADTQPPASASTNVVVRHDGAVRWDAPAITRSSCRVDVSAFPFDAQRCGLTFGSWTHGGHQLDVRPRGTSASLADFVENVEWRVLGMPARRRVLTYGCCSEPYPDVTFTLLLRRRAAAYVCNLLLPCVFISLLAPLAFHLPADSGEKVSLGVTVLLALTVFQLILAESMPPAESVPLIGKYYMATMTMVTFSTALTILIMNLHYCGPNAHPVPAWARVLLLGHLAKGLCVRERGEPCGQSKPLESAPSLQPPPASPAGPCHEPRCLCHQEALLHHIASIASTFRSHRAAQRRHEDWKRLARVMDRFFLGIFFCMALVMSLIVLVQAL

Chain of Neuronal acetylcholine receptor; alpha9/alpha10 (Q9UGM1 whole entry): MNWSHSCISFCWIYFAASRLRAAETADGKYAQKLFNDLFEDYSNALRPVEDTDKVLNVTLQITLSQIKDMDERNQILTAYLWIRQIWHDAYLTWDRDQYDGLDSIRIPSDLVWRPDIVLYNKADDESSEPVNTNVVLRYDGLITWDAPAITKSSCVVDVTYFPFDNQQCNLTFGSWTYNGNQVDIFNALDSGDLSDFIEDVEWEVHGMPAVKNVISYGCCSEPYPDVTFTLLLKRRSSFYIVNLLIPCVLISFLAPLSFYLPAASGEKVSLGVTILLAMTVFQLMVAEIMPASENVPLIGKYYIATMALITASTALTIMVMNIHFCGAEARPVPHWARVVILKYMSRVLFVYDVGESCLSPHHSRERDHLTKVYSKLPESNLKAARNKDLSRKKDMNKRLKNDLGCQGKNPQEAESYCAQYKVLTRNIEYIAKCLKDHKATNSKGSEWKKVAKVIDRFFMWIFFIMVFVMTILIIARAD
Chain of Neuronal acetylcholine receptor; alpha9/alpha10 (Q9GZZ6 whole entry): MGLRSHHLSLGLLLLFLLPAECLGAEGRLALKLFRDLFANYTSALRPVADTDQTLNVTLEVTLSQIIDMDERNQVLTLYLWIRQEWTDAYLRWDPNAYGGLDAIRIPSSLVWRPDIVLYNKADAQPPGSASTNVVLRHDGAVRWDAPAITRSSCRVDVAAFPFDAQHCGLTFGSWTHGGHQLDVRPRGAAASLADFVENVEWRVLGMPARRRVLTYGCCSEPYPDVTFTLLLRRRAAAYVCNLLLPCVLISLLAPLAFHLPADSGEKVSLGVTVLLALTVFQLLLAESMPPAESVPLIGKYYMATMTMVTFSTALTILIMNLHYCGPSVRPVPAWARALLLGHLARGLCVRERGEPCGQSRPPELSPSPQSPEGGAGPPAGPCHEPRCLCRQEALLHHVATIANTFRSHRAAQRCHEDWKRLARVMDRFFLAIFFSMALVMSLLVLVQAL

| SMILES | IC50 [1] [nM] | IC50 [2] [nM] |
| --- | --- | --- |
| C[C@@H](O)[C@@H]1NC(=O)[C@H]2NC(=O)[C@H](NC(=O)CN)CSSC[C@H](NC(=O)[C@H](CCCNC(=N)N)NC(=O)[C@@H]3CCCN3C(=O)[C@H](CC(=O)O)NC1=O)C(=O)N[C@@H](CCCNC(=N)N)C(=O)N[C@@H](Cc1ccc(O)c(I)c1)C(=O)N[C@@H](CCCN)C(=O)N[C@H](C(=O)N[C@H](CC(=O)N[C@@H](CCC(=O)O)C(=O)O)Cc1ccc(O)cc1)CSSC2(C)C | 0.4 | – |
| C[C@@H](O)[C@@H]1NC(=O)[C@H]2NC(=O)[C@H](NC(=O)CN)CSSC[C@H](NC(=O)[C@H](CCCNC(=N)N)NC(=O)[C@@H]3CCCN3C(=O)[C@H](CC(=O)O)NC1=O)C(=O)N[C@@H](CCCNC(=N)N)C(=O)N[C@@H](Cc1ccc(O)c(I)c1)C(=O)N[C@@H](CCCN)C(=O)N[C@H](C(=O)N[C@H](CC(=O)N[C@@H](CCCNC(N)=O)C(=O)O)Cc1ccc(O)cc1)CSSC2(C)C | 0.26 | – |
| N=C(N)NCCC[C@H](NC(=O)[C@@H]1CSSC[C@@H]2NC(=O)[C@@H](NC(=O)CN)CSSC[C@H](NC(=O)[C@H](CCCNC(=N)N)NC(=O)[C@@H]3CCCN3C(=O)[C@H](CC(=O)O)NC(=O)[C@H](CO)NC2=O)C(=O)N[C@@H](CCCNC(N)=O)C(=O)N[C@@H](Cc2ccc(O)cc2)C(=O)N[C@@H](CCCNC(=N)N)C(=O)N1)C(=O)O | – | 1.49 |
| C[C@@H](O)[C@@H]1NC(=O)[C@H]2NC(=O)[C@H](NC(=O)CN)CSSC[C@H](NC(=O)[C@H](CCCNC(=N)N)NC(=O)[C@@H]3CCCN3C(=O)[C@H](CC(=O)O)NC1=O)C(=O)N[C@@H](CCCNC(=N)N)C(=O)N[C@@H](Cc1ccc(O)c(I)c1)C(=O)N[C@@H](CCCN)C(=O)N[C@H](C(=O)N[C@H](CC(=O)N[C@@H](CCCCN)C(=O)O)Cc1ccc(O)cc1)CSSC2(C)C | 0.36 | – |
| C[C@@H](O)[C@@H]1NC(=O)[C@H]2NC(=O)[C@H](NC(=O)CN)CSSC[C@H](NC(=O)[C@H](CCCNC(=N)N)NC(=O)[C@@H]3CCCN3C(=O)[C@H](CC(=O)O)NC1=O)C(=O)N[C@@H](CCCNC(=N)N)C(=O)N[C@@H](Cc1ccc(O)c(I)c1)C(=O)N[C@@H](CCCN)C(=O)N[C@H](C(=O)N[C@H](CC(=O)N[C@H](CCCNC(=N)N)C(=O)O)Cc1ccc(O)cc1)CSSC2(C)C | 4 | – |
